A short description of test [1]: S. cerevisiae growth inhibition in permissive medium (OD615), pilot counter-assay for S. cerevisiae lifespan shortening project, permissive growth control (AID 705). To be noted: OD615, 24 h, at 10 µM, hits give high values. In outline: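 System – S. cerevisiae with engineered DeaD lifespan system · Buffer or medium – SC raffinose/galactose permissive medium · Schedule – cells pre-grown 4 h, then 24 h compound exposure, 30 °C humidified · Technique – culture turbidity as optical density at 615 nm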

Test [2] in a line: S. cerevisiae growth inhibition in restrictive medium, OD615, pilot screen, restrictive growth control, yeast lifespan reduction project (AID 706;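 active = growth inhibition above a set limit, 3 SD over mean compound inhibition, in both replicates, cut at about 43% in these data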;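 note: modified DeaD lifespan yeast strain shifted to restrictive glucose medium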). Conditions: OD615, 48 h, at 10 µM, hits give high values. A digest of the protocol: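 Material: engineered S. cerevisiae DeaD strain / Medium: glucose-based CSMM-D restrictive medium / Compound: single dose of 10 µM compound final, 0.25% DMSO / Timing: 4 h pre-incubation, 48 h exposure at 30 °C / Technique: OD615 absorbance reading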

A short description of test [3]: doxorubicin toxicity protection in MRP-1 cells – H69AR cells, CellTiter-Glo, duplicate, MRP-1 activator project, pilot screen (AID 807;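 active = viability increase at or above a cutoff of the median across tested compounds plus 3 SD, cut at about 8.5% in these data, passing the limit was not always enough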;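 note: compound pretreatment 18-22 h then 72 h combined with doxorubicin; 0% = doxorubicin alone and 100% = vehicle without doxorubicin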). To be noted: H69AR viability with doxorubicin, CellTiter-Glo luminescence; at 10 µM; hits give high values.
Test [4] is described as follows: viability of HCT116 without oncogenic beta-catenin – human colon tumor cells, pilot screen (AID 823;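 active = cell viability at or below a set limit in both duplicate runs, the limit being the all-compound median minus 4 SD, cut at about 23% in these data, passing the limit was not always enough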;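 note: 0% = wells killed by 20 µM Hyamine and 100% = untreated DMSO cell wells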). Conditions: HCT116 beta-catenin knockout viability, CellTiter-Glo, 60 h; at 10 µM; hits give low values. In general terms: ATP-based viability assays read luminescence as a measure of living cells.
Test [5] can be described thus: viability of PTEN-null HCT116 cells – cell-based, HCT116 clonal line, CellTiter-Glo, pilot screen (AID 824;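 active = viability at or below 27.92% in each of two runs, the all-compound median minus 4 SD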;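 note: 0% = 20 µM Hyamine control and 100% = vehicle cell control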). To be noted: HCT116 PTEN-deleted viability, 60 h, at 10 µM, hits give low values.
A short description of test [6]: RAM pathway blockade in budding yeast – dse1pr::URA3 reporter, 5-FOA selection, pilot screen (AID 869;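 active = inhibition over a set limit, the all-compound mean plus 3 SD, in both replicate runs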;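 note: 0% = DMSO wells with no growth and 100% = 10 µM 1-NA-PP1 with full growth; RAM network block rescues cells from 5-FOA so hits raise OD615 growth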). Conditions: S. cerevisiae dse1pr::URA3 5-FOA growth, OD615, 2 d; at 10 µM; hits give high values; strain carries analog-sensitive mutant Cbk1 kinase.
A short description of test [7]: RAM signaling pathway blockade in yeast – S. cerevisiae, Pdr1DBD-CYC8 efflux-inhibited sensitized strain, primary screen (AID 1298;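 active = RAM network inhibition above 8.4% in each of two replicates, 3 SD over the compound average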;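 note: 0% = DMSO untreated cells without growth and 100% = 10 µM 1-NA-PP1 full growth; higher means more yeast growth rescued from 5-FOA killing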). To be noted: S. cerevisiae cbk1-as DSE1-URA3 strain, 5-FOA growth OD615, 2 d; at 50 µM; hits give high values.

Data on 18 compounds can be found in PubChem BioAssay.

Unmarked numbers belong to inactive results. Inconclusive results are not listed. The source made the active and inactive calls.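 Rule for the calls, unless noted: active = growth inhibition above 25% in both replicates, a cutoff set 3 SD above the mean; inconclusive = above 25% in only one replicate; inactive = the rest.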

With `Cc1ccc(-c2nc(NC(=O)CSc3nnc4scc(-c5ccccc5)n34)ns2)cc1`, the growth inhibition is 0.135% in test [1] and 0.99% in test [2]. For the same compound, the viability increase in test [3] was 1.17%. The viability (as a rule, a read-out of living cells in per cent, often relative to untreated cells) is 74% in test [4] and 66.8% in test [5]. In addition, in test [6], the inhibition (in general, the percentage by which the read-out fell short of the control) is 2.42%. Also, the RAM network inhibition in test [7] was 5.6%.
As for `c1ccc2c(c1)CCN(CCCNc1nc3ccccc3n3cnnc13)C2`, the growth inhibition in test [1] was -9.84%; in test [2], -12.9%. The viability increase in test [3] is -4.17%. For the same compound, the viability in test [4] is 91.3%; in test [5] it was 97.1%. The inhibition in test [6] was 1.18%. For the same compound, in test [7], the RAM network inhibition was -1.09%.
Consider `CCCCn1c(CN2CCN(C(=O)c3ccco3)CC2)nc2c1c(=O)n(C)c(=O)n2C`, for which the values for the growth inhibition in test [1] and in test [2] were -3.45% and -7.47%, respectively. Further, the viability increase in test [3] was -4.33%. The viability in test [4] is 101%; in test [5], 98%. The inhibition in test [6] is 0.905%. In test [7], the RAM network inhibition is 2.15%.
Take `C=CCNc1nc2c(c(=O)n(C)c(=O)n2C)n1CC`: the growth inhibition was 1.76% in test [1] and 3.36% in test [2]. Further, in test [3], the viability increase is -2.38%. The results for the viability in test [4] and in test [5] were 107% and 99.1%, respectively. For the same compound, in test [6], the inhibition was 2.24%. In addition, the RAM network inhibition in test [7] was 3.73%.
For `COc1ccc(-n2c(Cc3cc(=O)[nH]c(=O)[nH]3)nnc2SCC(=O)NC2CCCC2)cc1`, the growth inhibition in test [1] was -0.575%; in test [2], 2.41%. Also, the viability increase in test [3] was 1.47%. For the same compound, the viability was 104% in test [4] and 107% in test [5]. Besides, in test [6], the inhibition was 0.535%. In test [7], the RAM network inhibition was 3.15%.
For the compound `CN(C)S(=O)(=O)c1ccc(-c2ccccc2)cc1`, the growth inhibition is -6.75% in test [1] and -4.33% in test [2]. In addition, the viability increase in test [3] is 0.02%. In addition, the viability in test [4] is 91.9%; in test [5], 90.6%. Besides, the inhibition in test [6] was 0.455%. The RAM network inhibition in test [7] was 8.77%.
With `CCc1nnc(NC(=O)c2cccs2)s1`, the growth inhibition is -21.3% in test [1] and -3.98% in test [2]. The viability increase in test [3] is 2.17%. The viability in test [4] is 102%; in test [5] it was 90.1%. The inhibition in test [6] is 1.29%. The RAM network inhibition in test [7] is 0.32%.
In the case of `Nn1c(SCc2nc3ccccc3[nH]2)nnc1-c1cccnc1`, the growth inhibition in test [1] was 4.54%; in test [2] it was 14.9%. Moreover, the viability increase in test [3] was -2.44%. Moreover, the viability is 90.2% in test [4] and 95.7% in test [5]. Also, in test [6], the inhibition was 1.13%. The RAM network inhibition in test [7] is 1.82%.
For `CCOC(=O)Nc1ccc2c(c1)N(C(=O)N(CC)CC)c1ccccc1CC2`, the growth inhibition in test [1] was -8.36%; in test [2], -26.2%. Further, the viability increase in test [3] was -3.07%. Moreover, the viability in test [4] was 71.6%; in test [5], 71.3%. The inhibition in test [6] was 2.9%. In addition, the RAM network inhibition in test [7] was 2.11%.
As to `Cc1c(C(=O)N2CCN(CCc3ccccc3)CC2)oc2ccccc12`, the growth inhibition in test [1] is -0.01%; in test [2], 7.52%. The viability increase in test [3] is -1.75%. For the same compound, the viability in test [4] was 100%; in test [5], 94.7%. In addition, the inhibition in test [6] was 0.455%. Moreover, the RAM network inhibition in test [7] is 1.34%.
For `CC1(C)Cc2c(sc3nc(-c4cccs4)n(N)c(=O)c23)CO1`, the figures for the growth inhibition in test [1] and in test [2] were -10.5% and 18.5%, respectively. The viability increase in test [3] is -6.5%. Moreover, the values for the viability in test [4] and in test [5] were 42.1% and 45.5%, respectively. The inhibition in test [6] is 0.19%. Moreover, in test [7], the RAM network inhibition is 1.7%.
As to `CCCC(=O)N1CCN(c2ccc(C(=O)c3ccc(OC)c(Br)c3)cc2F)CC1`, the growth inhibition in test [1] was -14.6%; in test [2], -18.4%. In addition, in test [3], the viability increase is -1.74%. Moreover, the viability is 96.8% in test [4] and 93.7% in test [5]. For the same compound, in test [6], the inhibition is 1.3%. In addition, the RAM network inhibition in test [7] is 4.76%.
Regarding `COc1ccc(COC(=O)C2=C(C)NC(=O)NC2c2ccc(O)c(OC)c2)cc1` (stereo unspecified), the results for the growth inhibition in test [1] and in test [2] were -12% and -17.8%, respectively. For the same compound, the viability increase in test [3] was 3.03%. Further, the viability was 93.1% in test [4] and 89.2% in test [5]. Besides, in test [6], the inhibition is 0.34%. Besides, the RAM network inhibition in test [7] was 1.52%.
As to `COCc1cc(C)nc2sc(C(=O)N3CCN(c4ccccc4)CC3)c(N)c12`, the figures for the growth inhibition in test [1] and in test [2] were -3.52% and 2.86%, respectively. Besides, the viability increase in test [3] is -0.4%. Besides, the viability in test [4] is 89%; in test [5], 86.8%. The inhibition in test [6] was 1.76%. Further, in test [7], the RAM network inhibition was 3.05%.
As to `CCCN(CCC)CCCNC(=O)c1cc2c(=O)n(C)c3ccccc3c2n1C`, the growth inhibition is -3.03% in test [1] and -4.35% in test [2]. In addition, in test [3], the viability increase was -6.97%. Besides, the viability in test [4] is 72.5%; in test [5], 77.1%. In test [6], the inhibition is 1.22%. In test [7], the RAM network inhibition was 3.47%.
In the case of `O=C(c1ccccc1C(=O)N1CCN(c2ccccc2F)CC1)N1CCN(c2ccccc2F)CC1`, the growth inhibition in test [1] was -6.81%; in test [2], -15.5%. Besides, the viability increase in test [3] is -0.42%. Further, the viability in test [4] was 61.6%; in test [5], 68.2%. Moreover, in test [6], the inhibition was 1.44%. Further, the RAM network inhibition in test [7] was 11.2%.
`Cc1[nH]c2ccccc2c1Cc1nnc(SCC(N)=O)o1`: the growth inhibition in test [1] was 5.65%; in test [2], -5.42%. For the same compound, the viability increase in test [3] is -0.41%. Further, the figures for the viability in test [4] and in test [5] were 100% and 102%, respectively. For the same compound, the inhibition in test [6] is 1.88%. Further, in test [7], the RAM network inhibition was 1.36%.
With `Brc1cccc(-c2nnc3sc(CNCc4ccco4)cn23)c1`, the growth inhibition was 1.61% in test [1] and 47.3% (active) in test [2]. Besides, in test [3], the viability increase is -4.13%. Besides, the viability in test [4] is 94.2%; in test [5] it was 99.3%. In test [6], the inhibition is 1.97%. In addition, the RAM network inhibition in test [7] is 8.75%.
